Source: ChEMBL document CHEMBL4680181, “Identification of a 2,4-diaminopyrimidine scaffold targeting Trypanosoma brucei pteridine reductase 1 from the LIBRA compound library screening campaign” (Eur J Med Chem, 2020)
The source made the active and inactive calls. No cut-off for these calls is given here.

Assays:
[1] = test system: Trypanosoma brucei brucei; assay: Antitrypanosomal activity against bloodstream form of trypanosoma brucei brucei 427 assessed as inhibition of parasitic growth at 0.1 uM after 72 hrs in presence of MTX by resazurin staining based fluorescence assay relative to control; type: functional; conditions: read-out: GI
In short: (§1)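 T. brucei bloodstream forms in a modified resazurin-based growth assay. EC50 (concentration inhibiting growth by 50%) obtained by nonlinear regression. Combination wells contained 4 μM MTX (methotrexate); single-agent MTX was run at 4 μM. Single-concentration tests used 10, 1 or 0.1 μM of test compound.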

Pteridine reductase 1 = target: T1, Pteridine reductase 1 (Leishmania major, UniProt Q01782); assay: Inhibition of Leishmania major PTR1 using H2B as substrate preincubated for 10 mins followed by NADPH addition and measured up to 50 mins relative to control
T1 sequence (Q01782 whole entry): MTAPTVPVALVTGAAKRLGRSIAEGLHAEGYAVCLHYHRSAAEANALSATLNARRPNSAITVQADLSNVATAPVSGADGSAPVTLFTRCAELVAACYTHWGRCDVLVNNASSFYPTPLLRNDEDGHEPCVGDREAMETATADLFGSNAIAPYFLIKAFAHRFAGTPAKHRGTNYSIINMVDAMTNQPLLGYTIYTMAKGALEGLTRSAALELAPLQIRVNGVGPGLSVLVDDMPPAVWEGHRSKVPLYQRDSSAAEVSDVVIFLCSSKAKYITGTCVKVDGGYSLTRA
In short: (§2)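 Purified recombinant LmPTR1 or TbPTR1 in a coupled enzyme assay. Nine-point dose response from 0.5 to 100 μM. IC50, pIC50 and Hill slope from a 4-parameter logistic fit. Ki derived by the competitive model Ki = IC50/((S/Km)+1).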

[2] = Inhibition of Trypanosoma brucei PTR1 using H2B as substrate preincubated for 10 mins followed by NADPH addition and measured up to 50 mins relative to control; in short: as §2
[3] = test system: Trypanosoma brucei brucei; assay: Antitrypanosomal activity against bloodstream form of trypanosoma brucei brucei 427 assessed as reduction in parasitic growth after 72 hrs by resazurin staining based fluorescence assay; type: functional, organism-based; in short: as §1
[4] = test system: Trypanosoma brucei brucei; assay: Antitrypanosomal activity against bloodstream form of trypanosoma brucei brucei 427 assessed as inhibition of parasitic growth at 0.1 uM after 72 hrs by resazurin staining based fluorescence assay relative to control; type: functional, organism-based; in short: as §1
Trypanosoma brucei = assay: Inhibition of Trypanosoma brucei PTR1 at 50 uM using H2B as substrate preincubated for 10 mins followed by NADPH addition and measured up to 50 mins relative to control; conditions: time min <=60
[5] = test system: Trypanosoma brucei brucei; assay: Antitrypanosomal activity against bloodstream form of trypanosoma brucei brucei 427 assessed as potentiation index at 0.1 uM after 72 hrs in presence of MTX by resazurin staining based fluorescence assay; type: functional
In short: (§3)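 Synergy index taken as the activity of test compound plus 4 μM MTX, divided by the summed activities of test compound alone and 4 μM MTX alone. Resazurin-based assay on T. brucei bloodstream forms.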

[6] = test system: Trypanosoma brucei brucei; assay: Antitrypanosomal activity against bloodstream form of trypanosoma brucei brucei 427 assessed as inhibition of parasitic growth at 10 uM after 72 hrs in presence of MTX by resazurin staining based fluorescence assay relative to control; type: functional; conditions: for inhibition of growth at 10 µM: read-out: GI; in short: as §1
CYP2D6 = CYP2D6 (Homo sapiens, UniProt P10635); assay: Inhibition of CYP2D6 (unknown origin) at 10 uM by P450-Glo assay relative to control; type: ADME
In short: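 CYP2D6 inhibition measured in the P450-Glo luminescent platform, with compound at 10 μM.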

hERG (KCNH2) = hERG (KCNH2) (Homo sapiens, UniProt Q12809); assay: Inhibition of human ERG at 10 uM by fluorescence polarization assay relative to control
In short: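 hERG inhibition measured by fluorescence polarization (Predictor hERG assay), with compound at 10 μM.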

[7] = test system: Trypanosoma brucei brucei; assay: Antitrypanosomal activity against bloodstream form of trypanosoma brucei brucei 427 assessed as inhibition of parasitic growth at 10 uM after 72 hrs by resazurin staining based fluorescence assay relative to control; type: functional; in short: as §1
[8] = test system: Trypanosoma brucei brucei; assay: Antitrypanosomal activity against bloodstream form of trypanosoma brucei brucei 427 assessed as potentiation index at 10 uM after 72 hrs in presence of MTX by resazurin staining based fluorescence assay; type: functional; in short: as §3
[9] = test system: Trypanosoma brucei brucei; assay: Antitrypanosomal activity against bloodstream form of trypanosoma brucei brucei 427 assessed as inhibition of parasitic growth at 4 uM after 72 hrs in presence of MTX by resazurin staining based fluorescence assay relative to control; type: functional; conditions: read-out: GI; in short: as §1
[10] = Cytotoxicity against human A549 cells assessed as reduction in cell viability by Cell Titer-Glo assay; type: cell-based
In short: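 A549 cells from DSMZ, grown in DMEM with 10% v/v FCS, 100 μg/mL streptomycin and 100 U/mL penicillin G. Viability read by CellTiter-Glo luminescence of cellular ATP, which scales with cell number. GI50 reported.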

[11] = test system: Trypanosoma brucei brucei; assay: Antitrypanosomal activity against bloodstream form of trypanosoma brucei brucei 427 assessed as inhibition of parasitic growth at 1 uM after 72 hrs in presence of MTX by resazurin staining based fluorescence assay relative to control; type: functional; conditions: read-out: GI; in short: as §1
[12] = test system: Trypanosoma brucei brucei; assay: Antitrypanosomal activity against bloodstream form of trypanosoma brucei brucei 427 assessed as inhibition of parasitic growth at 1 uM after 72 hrs by resazurin staining based fluorescence assay relative to control; type: functional, organism-based; in short: as §1
[13] = test system: Trypanosoma brucei brucei; assay: Antitrypanosomal activity against bloodstream form of trypanosoma brucei brucei 427 assessed as potentiation index at 1 uM after 72 hrs in presence of MTX by resazurin staining based fluorescence assay; type: functional; in short: as §3
[14] = Cytotoxicity against human THP-1 cells assessed as reduction in cell viability by MTT assay; type: cell-based
[15] = Selectivity ratio Ki for inhibition of inhibition of Leishmania major PTR1 to Ki for inhibition of Trypanosoma brucei PTR1
In short: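 Ki values for LmPTR1 and TbPTR1, each calculated from the coupled-assay IC50 with the competitive model Ki = IC50/((S/Km)+1).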

[16] = Trypanosoma brucei, 427, 72 h, read-out: IC50

Sequence of hERG (KCNH2) (Q12809 whole entry): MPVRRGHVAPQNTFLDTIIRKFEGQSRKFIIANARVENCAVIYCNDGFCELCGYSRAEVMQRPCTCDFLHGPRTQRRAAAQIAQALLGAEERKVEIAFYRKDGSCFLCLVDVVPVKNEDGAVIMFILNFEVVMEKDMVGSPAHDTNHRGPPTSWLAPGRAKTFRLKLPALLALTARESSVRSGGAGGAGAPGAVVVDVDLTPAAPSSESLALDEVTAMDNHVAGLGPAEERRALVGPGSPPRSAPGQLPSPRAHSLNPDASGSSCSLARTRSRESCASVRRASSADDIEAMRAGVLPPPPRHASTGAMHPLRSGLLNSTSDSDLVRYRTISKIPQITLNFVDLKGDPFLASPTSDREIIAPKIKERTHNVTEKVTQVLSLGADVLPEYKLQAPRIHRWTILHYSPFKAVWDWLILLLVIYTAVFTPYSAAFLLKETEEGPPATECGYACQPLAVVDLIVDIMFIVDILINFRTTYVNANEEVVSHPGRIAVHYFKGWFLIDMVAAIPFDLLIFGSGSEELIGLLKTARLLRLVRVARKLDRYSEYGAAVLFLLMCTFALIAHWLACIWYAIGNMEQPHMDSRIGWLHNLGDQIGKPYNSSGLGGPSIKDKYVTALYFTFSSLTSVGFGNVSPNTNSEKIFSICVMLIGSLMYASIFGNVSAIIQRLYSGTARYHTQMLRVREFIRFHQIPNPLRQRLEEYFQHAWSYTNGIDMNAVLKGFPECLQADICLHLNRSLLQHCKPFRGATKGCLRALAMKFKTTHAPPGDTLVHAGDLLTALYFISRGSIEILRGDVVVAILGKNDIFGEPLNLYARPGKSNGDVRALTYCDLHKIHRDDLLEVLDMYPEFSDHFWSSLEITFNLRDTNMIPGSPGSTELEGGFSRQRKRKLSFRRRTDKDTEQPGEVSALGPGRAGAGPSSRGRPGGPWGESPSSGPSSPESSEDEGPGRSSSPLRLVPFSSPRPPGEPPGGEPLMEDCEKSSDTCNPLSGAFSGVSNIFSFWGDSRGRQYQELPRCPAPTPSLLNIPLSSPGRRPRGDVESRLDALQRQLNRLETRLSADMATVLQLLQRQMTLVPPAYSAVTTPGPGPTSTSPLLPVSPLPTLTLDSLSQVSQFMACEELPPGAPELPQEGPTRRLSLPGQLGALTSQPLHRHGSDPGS
Sequence of CYP2D6 (P10635 whole entry): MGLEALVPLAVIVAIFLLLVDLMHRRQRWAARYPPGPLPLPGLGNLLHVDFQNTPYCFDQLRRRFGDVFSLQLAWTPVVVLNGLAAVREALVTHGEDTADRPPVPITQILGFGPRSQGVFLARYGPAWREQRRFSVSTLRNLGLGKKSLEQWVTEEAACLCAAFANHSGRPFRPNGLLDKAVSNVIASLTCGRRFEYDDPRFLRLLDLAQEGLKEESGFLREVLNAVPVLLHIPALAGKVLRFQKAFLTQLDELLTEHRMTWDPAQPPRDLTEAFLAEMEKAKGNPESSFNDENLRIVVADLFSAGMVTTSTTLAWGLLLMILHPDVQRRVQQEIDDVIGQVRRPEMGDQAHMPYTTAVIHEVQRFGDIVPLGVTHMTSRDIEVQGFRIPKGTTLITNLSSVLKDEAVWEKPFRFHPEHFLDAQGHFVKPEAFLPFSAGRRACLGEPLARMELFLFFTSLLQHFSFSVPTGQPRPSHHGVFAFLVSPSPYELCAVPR

Work on `O=C1CCCCCNCc2ccc(cc2)Cc2ccc(cc2)CNCCCCCC(=O)N(Cc2ccccc2)CCCCCCCCN1Cc1ccccc1` yielded an inhibition of growth at 0.1 µM [1] of 42%, a Ki (Pteridine reductase 1) of 14.8 µM and a Ki ([2]; read-out: Ki) of 2.7 µM. For the same compound, the IC50 [3, 16] was 0.58 µM, the “growth inhibition (GI)” value [4] was “inactive” and the inhibition (Trypanosoma brucei) was greater than 85%. The Activity_index [5] was 1.1.
Compound `Nc1cc(NCc2ccc(F)cc2)nc(N)n1` has an inhibition of growth at 10 µM [6] of 37%, a Ki (Pteridine reductase 1) greater than 100 µM and a Ki ([2]; read-out: Ki) of 1.1 µM. The inhibition at 10 µM (CYP2D6) was 30%, the inhibition at 10 µM (hERG (KCNH2)) was greater than 50% and the IC50 [3] was “Not Active”. For the same compound, the “growth inhibition (GI)” value [7] was “inactive” and the Activity_index [8] was 1.8.
In the case of `O=C1CCCCCNCc2ccc(cc2)-c2ccc(cc2)CNCCCCCC(=O)N(Cc2ccccc2)CCCCCCCCN1Cc1ccccc1`, the inhibition of growth at 0.1 µM [1] is reported as 41%, the Ki (Pteridine reductase 1) is reported as 19.2 µM and the Ki ([2]; read-out: Ki) is reported as 1.6 µM. The IC50 [3, 16] was 0.56 µM, the “growth inhibition (GI)” value [4] was “inactive” and the inhibition (Trypanosoma brucei) was greater than 85%. The Activity_index [5] was 1.2.
For “4-(4-Methoxybenzylamino)2,6-diaminopyrimidine”, the growth inhibition (GI) [6] was 41%, the “growth inhibition (GI)” value [7] was “inactive” and the Activity index [8] was 2.2.
Work on `CN(Cc1cnc2nc(N)nc(N)c2n1)c1ccc(C(=O)N[C@@H](CCC(=O)O)C(=O)O)cc1` [METHOTREXATE] yielded an inhibition of growth at 4 µM [9] of 19%.
Compound `COc1ccc(COc2cc(N)nc(N)n2)cc1` has an inhibition of growth at 10 µM [6] of 42%, a Ki (Pteridine reductase 1) greater than 100 µM and a Ki ([2]; read-out: Ki) of 0.8 µM. For the same compound, the IC50 [3] was “Not Active”, the “growth inhibition (GI)” value [7] was “inactive” and the Activity_index [8] was 2.2.
`O=C1CCCCCNCc2ccc(cc2)CNCCCCCC(=O)N(Cc2ccccc2)CCCCCCCCN1Cc1ccccc1` gave an inhibition of growth at 0.1 µM [1] of 43%, an IC50 (Pteridine reductase 1) greater than 100 µM and a Ki (Pteridine reductase 1) greater than 100 µM. For the same compound, the Ki ([2]; read-out: Ki) was 1.7 µM, the IC50 [3, 16] was 0.61 µM and the “growth inhibition (GI)” value [4] was “inactive”. For the same compound, the inhibition (Trypanosoma brucei) was greater than 85% and the Activity_index [5] was 1.4.
With `Cn1cnc2c(N)nc(CCc3ccccc3)nc21` the inhibition of growth at 10 µM [6] was 56%, the Ki (Pteridine reductase 1) was 12 µM and the Ki ([2]; read-out: Ki) was 4.9 µM. For the same compound, the IC50 [3] was “Not Active”, the inhibition (Trypanosoma brucei) was greater than 85% and the Activity_index [8] was 1.7.
In the case of `Nc1cc(NCc2ccc(-c3ccccc3)cc2)nc(N)n1`, the Ki (Pteridine reductase 1) is reported as 15.3 µM, the Ki ([2]; read-out: Ki) is reported as 0.2 µM and the GI50 [10] is reported as 28.6 µM. For the same compound, the inhibition of growth at 1 µM [11] was 49%, the “growth inhibition (GI)” value [12] was “Active” and the Activity_index [13] was 2.3. The IC50 [3, 16] was 3.7 µM, the CC50 [14] was less than 25 µM and the inhibition of growth at 10 µM ([7]; read-out: GI) was greater than 80%.
`NCCCCCCN1CC[C@H]2COc3ccccc3[C@H]21` gave an inhibition of growth at 10 µM [6] of 51%, an IC50 (Pteridine reductase 1) greater than 100 µM and a Ki (Pteridine reductase 1) greater than 100 µM. For the same compound, the Ki ([2]; read-out: Ki) was 1.6 µM, the Ratio Ki [15] was greater than 62.5 and the IC50 [3] was “Not Active”. For the same compound, the inhibition (Trypanosoma brucei) was greater than 85%, the “growth inhibition (GI)” value [7] was “inactive” and the Activity_index [8] was 1.3.
For `Nc1nc(NCc2ccccc2)cc(NCc2ccccc2)n1`, the Ki (Pteridine reductase 1) was greater than 100 µM, the Ki [2] was “Not Active” and the inhibition at 10 µM (hERG (KCNH2)) was greater than 50%.
Work on `COc1ccccc1CNCc1ccc(CNCCCCCCCCCCCCNCc2ccc(CNCc3ccccc3OC)cc2)cc1` yielded an inhibition of growth at 0.1 µM [1] of 46%, a Ki (Pteridine reductase 1) of 37.2 µM and a Ki ([2]; read-out: Ki) of 0.2 µM. The Ratio Ki [15] was 186, the IC50 [3, 16] was 0.27 µM and the “growth inhibition (GI)” value [4] was “inactive”. The inhibition (Trypanosoma brucei) was greater than 85% and the Activity_index [5] was 1.1.
Compound `Nc1cc(NCc2ccccc2)nc(N)n1` has an inhibition of growth at 10 µM [6] of 24%, a Ki (Pteridine reductase 1) greater than 100 µM and a Ki ([2]; read-out: Ki) of 3.4 µM. The inhibition at 10 µM (CYP2D6) was 30%, the inhibition at 10 µM (hERG (KCNH2)) was greater than 50% and the IC50 [3] was “Not Active”. The “growth inhibition (GI)” value [7] was “inactive” and the Activity_index [8] was 1.3.
For `Cl.Fc1ccc(N(CCNCCCc2ccccc2)c2ccc(F)cc2)cc1`, the inhibition of growth at 0.1 µM [1] was 46%, the IC50 (Pteridine reductase 1) was greater than 100 µM and the Ki (Pteridine reductase 1) was greater than 100 µM. It also gave a Ki ([2]; read-out: Ki) of 2.2 µM, a Ratio Ki [15] greater than 45 and an IC50 [3, 16] of 2.45 µM. The “growth inhibition (GI)” value [4] was “inactive”, the inhibition (Trypanosoma brucei) was greater than 85% and the Activity_index [5] was 1.1.
`Oc1ccc(-c2ccc(-c3cc(O)cc(O)c3)c(-c3ccccc3)c2)cc1` gave a Ki (Pteridine reductase 1) of 5.7 µM, an IC50 [2] greater than 100 µM and a Ki ([2]; read-out: Ki) greater than 100 µM. It also gave an inhibition (Trypanosoma brucei) greater than 85%.
Compound `Nc1cc(OCc2ccccc2)nc(N)n1` has an inhibition of growth at 10 µM [6] of 36%, an IC50 (Pteridine reductase 1) greater than 100 µM and a Ki (Pteridine reductase 1) greater than 100 µM. The Ki ([2]; read-out: Ki) was 0.6 µM, the GI50 [10] was greater than 60 µM and the inhibition at 10 µM (CYP2D6) was less than 30%. The inhibition at 10 µM (hERG (KCNH2)) was less than 30%, the Ratio Ki [15] was greater than 167 and the IC50 [3] was “Not Active”. For the same compound, the inhibition (Trypanosoma brucei) was greater than 85%, the CC50 [14] was greater than 60 µM and the “growth inhibition (GI)” value [7] was “inactive”. For the same compound, the Activity_index [8] was 1.9.
